From ChEMBL document CHEMBL5247578, “Effective synthesis of benzimidazoles-imidazo[1,2-a]pyrazine conjugates: A comparative study of mono-and bis-benzimidazoles for antitumor activity” (Eur J Med Chem, 2019)

Assays:
[1] = target: Albumin (Bos taurus, UniProt P02769); assay: Binding affinity to bovine serum albumin assessed as Stern-Volmer quenching constant by fluorescence spectroscopic method; details: cattle
[2] = system: Calf thymus DNA; assay: Binding affinity to calf thymus DNA assessed as DNA intercalation by measuring Stem-Volmer quenching constant at temperature of 298 K by fluorescence spectroscopic method; assay type: nucleic-acid assay; details: Bos taurus
[3] = system: RXF 393; assay: Antiproliferative activity against human RXF 393 cells assessed as cell growth at 0.00000001 M incubated for 48 hrs by SRB assay relative to control; assay type: functional; details: dose 10 nM, read-out: Activity
[4] = system: CCRF-CEM; assay: Antiproliferative activity against human CCRF-CEM cells assessed as cell growth at 0.00000001 M incubated for 48 hrs by SRB assay relative to control; assay type: functional; details: dose 10 nM, read-out: Activity
Summary of the method: (§1)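 NCI-60 five-dose screen over 10^-4–10^-8 M (10-fold dilutions). Cells grown in RPMI 1640 with 5% FBS and 2 mM L-glutamine, seeded at 5,000–40,000 cells/well and preincubated 24 h. Drug from DMSO stock, 48 h at 37 °C, 5% CO2. Adherent cells TCA-fixed and stained with 0.4% SRB; A515 read. Percent growth = (Ti−Tz)/(C−Tz)×100, or (Ti−Tz)/Tz×100 when Ti<Tz.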

[5] = system: HOP-62; assay: Antiproliferative activity against human HOP-62 cells assessed as cell growth at 0.00000001 M incubated for 48 hrs by SRB assay relative to control; assay type: functional; details: dose 10 nM, read-out: Activity
Summary of the method: (§2)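 NCI-60 five-dose screen (10^-4 to 10^-8 M). Cells grown in RPMI 1640 with 5% FBS and 2 mM L-glutamine, plated at 5,000-40,000 cells/well and preincubated 24 h. Drug given from DMSO stock, then 48 h at 37 °C, 5% CO2. For adherent lines, cells fixed with cold TCA, SRB-stained and read at 515 nm. Percent growth taken against time-zero and untreated control.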

[6] = system: 786-0; assay: Antiproliferative activity against human 786-0 cells assessed as cell growth inhibition by measuring lethal concentration incubated for 48 hrs by sulforhodamine B assay; assay type: functional; details: read-out: LC50 (the source's name)
[7] = system: NCI/ADR-RES; assay: Antiproliferative activity against human NCI/ADR-RES cells assessed as cell growth inhibition by measuring lethal concentration incubated for 48 hrs by sulforhodamine B assay; assay type: functional; details: read-out: LC50 (the source's name)
[8] = system: A549; assay: Antiproliferative activity against human A549 cells assessed as cell growth inhibition by measuring lethal concentration incubated for 48 hrs by sulforhodamine B assay; assay type: functional; details: read-out: LC50 (the source's name)
[9] = system: HL-60; assay: Antiproliferative activity against human HL-60 cells assessed as cell growth inhibition by measuring lethal concentration incubated for 48 hrs by sulforhodamine B assay; assay type: functional; details: read-out: LC50 (the source's name)
[10] = system: NCI-H322M; assay: Growth inhibition against human NCI-H322M cells assessed as total growth inhibitory concentration incubated for 48 hrs by sulforhodamine B assay; assay type: functional
[11] = system: MOLT-4; assay: Growth inhibition against human MOLT-4 cells assessed as total growth inhibitory concentration incubated for 48 hrs by sulforhodamine B assay; assay type: functional
[12] = system: T47D; assay: Growth inhibition against human T47D cells incubated for 48 hrs by sulforhodamine B assay; assay type: functional
[13] = system: BT-549; assay: Growth inhibition against human BT-549 cells incubated for 48 hrs by sulforhodamine B assay; assay type: functional
[14] = system: M14; assay: Growth inhibition against human M14 cells incubated for 48 hrs by sulforhodamine B assay; assay type: functional
[15] = system: CCRF-CEM; assay: Growth inhibition against human CCRF-CEM cells incubated for 48 hrs by sulforhodamine B assay; assay type: functional
[16] = system: OVCAR-3; assay: Antiproliferative activity against human OVCAR-3 cells assessed as cell growth at 0.0000001 M incubated for 48 hrs by SRB assay relative to control; assay type: functional; details: dose 100 nM, read-out: Activity
[17] = system: OVCAR-5; assay: Antiproliferative activity against human OVCAR-5 cells assessed as cell growth at 0.0000001 M incubated for 48 hrs by SRB assay relative to control; assay type: functional; details: dose 100 nM, read-out: Activity
[18] = system: PC-3; assay: Antiproliferative activity against human PC-3 cells assessed as cell growth at 0.0000001 M incubated for 48 hrs by SRB assay relative to control; assay type: functional; details: dose 100 nM, read-out: Activity
[19] = system: NCI-H460; assay: Antiproliferative activity against human NCI-H460 cells assessed as cell growth at 0.000001 M incubated for 48 hrs by SRB assay relative to control; assay type: functional; details: read-out: Activity
[20] = system: HCT-15; assay: Antiproliferative activity against human HCT-15 cells assessed as cell growth at 0.000001 M incubated for 48 hrs by SRB assay relative to control; assay type: functional; details: read-out: Activity; summary of the method: as §2
[21] = system: KM12; assay: Antiproliferative activity against human KM12 cells assessed as cell growth at 0.000001 M incubated for 48 hrs by SRB assay relative to control; assay type: functional; details: read-out: Activity
[22] = system: SF-539; assay: Antiproliferative activity against human SF-539 cells assessed as cell growth at 0.000001 M incubated for 48 hrs by SRB assay relative to control; assay type: functional; details: read-out: Activity
[23] = system: OVCAR-3; assay: Antiproliferative activity against human OVCAR-3 cells assessed as cell growth at 0.000001 M incubated for 48 hrs by SRB assay relative to control; assay type: functional; details: read-out: Activity
[24] = system: UO-31; assay: Antiproliferative activity against human UO-31 cells assessed as cell growth at 0.000001 M incubated for 48 hrs by SRB assay relative to control; assay type: functional; details: read-out: Activity
[25] = system: MCF7; assay: Antiproliferative activity against human MCF7 cells assessed as cell growth at 0.000001 M incubated for 48 hrs by SRB assay relative to control; assay type: functional; details: read-out: Activity
[26] = system: KM12; assay: Antiproliferative activity against human KM12 cells assessed as cell growth at 0.00001 M incubated for 48 hrs by SRB assay relative to control; assay type: functional; details: read-out: Activity
[27] = system: MDA-MB-435; assay: Antiproliferative activity against human MDA-MB-435 cells assessed as cell growth at 0.00001 M incubated for 48 hrs by SRB assay relative to control; assay type: functional; details: read-out: Activity
[28] = system: UACC-257; assay: Antiproliferative activity against human UACC-257 cells assessed as cell growth at 0.00001 M incubated for 48 hrs by SRB assay relative to control; assay type: functional; details: read-out: Activity
[29] = system: NCI/ADR-RES; assay: Antiproliferative activity against human NCI/ADR-RES cells assessed as cell growth at 0.00001 M incubated for 48 hrs by SRB assay relative to control; assay type: functional; details: read-out: Activity
[30] = system: CAKI-1; assay: Antiproliferative activity against human CAKI-1 cells assessed as cell growth at 0.00001 M incubated for 48 hrs by SRB assay relative to control; assay type: functional; details: read-out: Activity; summary of the method: as §1
[31] = system: RXF 393; assay: Antiproliferative activity against human RXF 393 cells assessed as cell growth at 0.00001 M incubated for 48 hrs by SRB assay relative to control; assay type: functional; details: read-out: Activity
[32] = system: DU-145; assay: Antiproliferative activity against human DU-145 cells assessed as cell growth at 0.00001 M incubated for 48 hrs by SRB assay relative to control; assay type: functional; details: read-out: Activity; summary of the method: as §2
[33] = system: RPMI-8226; assay: Antiproliferative activity against human RPMI-8226 cells assessed as cell growth at 0.0001 M incubated for 48 hrs by SRB assay relative to control; assay type: functional; details: read-out: Activity
[34] = system: HCT-15; assay: Antiproliferative activity against human HCT-15 cells assessed as cell growth at 0.0001 M incubated for 48 hrs by SRB assay relative to control; assay type: functional; details: read-out: Activity; summary of the method: as §2
[35] = system: OVCAR-3; assay: Antiproliferative activity against human OVCAR-3 cells assessed as cell growth at 0.0001 M incubated for 48 hrs by SRB assay relative to control; assay type: functional; details: read-out: Activity

Albumin, sequence (P02769 whole entry): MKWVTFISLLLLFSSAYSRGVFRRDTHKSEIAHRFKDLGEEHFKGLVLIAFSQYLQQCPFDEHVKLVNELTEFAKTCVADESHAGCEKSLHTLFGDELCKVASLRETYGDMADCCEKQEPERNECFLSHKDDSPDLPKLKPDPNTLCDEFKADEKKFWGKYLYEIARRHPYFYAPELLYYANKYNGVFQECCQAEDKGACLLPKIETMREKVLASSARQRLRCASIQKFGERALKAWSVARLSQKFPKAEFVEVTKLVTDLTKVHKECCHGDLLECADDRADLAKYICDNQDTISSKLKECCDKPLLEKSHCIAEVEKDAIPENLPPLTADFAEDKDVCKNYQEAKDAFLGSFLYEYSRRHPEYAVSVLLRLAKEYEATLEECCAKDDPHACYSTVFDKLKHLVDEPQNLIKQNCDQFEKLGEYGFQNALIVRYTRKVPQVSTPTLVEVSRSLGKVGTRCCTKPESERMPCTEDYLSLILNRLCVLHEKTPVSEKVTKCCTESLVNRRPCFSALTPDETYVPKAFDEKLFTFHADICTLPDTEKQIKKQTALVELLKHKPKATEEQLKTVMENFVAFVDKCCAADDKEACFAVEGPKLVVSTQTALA

| SMILES | KSV [1] | KSV [2] | growth at 0.01 µM [3] | growth at 0.01 µM [4] | growth at 0.01 µM [5] | CC50 [6] | CC50 [7] | CC50 [8] | CC50 [9] | TGI [10] | TGI [11] | GI50 [12] | GI50 [13] | GI50 [14] | GI50 [15] | growth at 0.1 µM [16] | growth at 0.1 µM [17] | growth at 0.1 µM [18] | growth at 1 µM [19] | growth at 1 µM [20] | other results |
| --- | --- | --- | --- | --- | --- | --- | --- | --- | --- | --- | --- | --- | --- | --- | --- | --- | --- | --- | --- | --- | --- |
| COc1ccc(-c2cn3ccnc3c(-c3ccc4ncn(C5CCCCC5)c4c3)n2)cc1 | 1.16 10^5/M | 4.65 10^4/M | 102% | 106% | 92% | > 100 µM | > 100 µM | > 100 µM | > 100 µM | > 100 µM | > 100 µM | 0.76 µM | 0.41 µM | 0.612 µM | 1.64 µM | 99% | 90% | 98% | 35% | 42% | growth at 1 µM [21]: 57%; growth at 1 µM [22]: 35%; growth at 1 µM [23]: 19%; growth at 1 µM [24]: 55%; growth at 1 µM [25]: 40%; growth at 10 µM [26]: 5%; growth at 10 µM [27]: 6%; growth at 10 µM [28]: 60%; growth at 10 µM [29]: -4%; growth at 10 µM [30]: 25%; growth at 10 µM [31]: -2%; growth at 10 µM [32]: 14%; growth at 100 µM [33]: 15%; growth at 100 µM [34]: 13%; growth at 100 µM [35]: 17% |
| c1ccc(Cn2cnc3ccc(-c4nc(-c5ccc6c(c5)ncn6C5CCCCC5)cn5ccnc45)cc32)cc1 | 1.14 10^5/M | 1.19 10^4/M | 101% | 100% | 79% | > 100 µM | > 100 µM | > 100 µM | > 100 µM | > 100 µM | > 100 µM | 1.49 µM | 1.2 µM | 1.45 µM | 2.18 µM | 100% | 89% | 96% | 96% | 65% | growth at 1 µM [21]: 93%; growth at 1 µM [22]: 53%; growth at 1 µM [23]: 94%; growth at 1 µM [24]: 78%; growth at 1 µM [25]: 87%; growth at 10 µM [26]: -41%; growth at 10 µM [27]: -32%; growth at 10 µM [28]: -64%; growth at 10 µM [29]: -30%; growth at 10 µM [30]: 17%; growth at 10 µM [31]: -79%; growth at 10 µM [32]: 4%; growth at 100 µM [33]: -33%; growth at 100 µM [34]: 3%; growth at 100 µM [35]: -19% |
